# An excerpt weighted towards active compounds, which were near 2.3% of everything screened.
# TAAR1 agonist – human TAAR1 agonists, primary screen, Fluo-8 calcium fluorescence, CHO RD-HGA16 cells. Trace amine-associated receptor 1 (Homo sapiens), Q96RJ0. vehicle wells 0%, saturating PEA agonist 100%. activation, % at 3 µM. hit rate 0.99% among 360,000. AID 624467, 2012;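 active = activation above the mean activation of all test compounds in the run plus 3 SD, cut at about 38% in these data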
#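 Signal – calcium-sensitive Fluo-8 signal, excitation 470-495, emission 515-575 nm · System – RD-HGA16 (CHO) cells co-expressing Gα16 and hTAAR1 · Incubation – 17-24 h seeding, 75 min 37 °C dye, 30 min RT · Compound dosing – 3 µM single concentration · Repeats – no replicates (n 1)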
# OXTR potentiator – human OXTR potentiators, primary screen, fluorescence, CHO-OTR cells, Fluo-8 calcium; Oxytocin receptor (Homo sapiens), P30559; Fluo-8 calcium fluorescence, potentiator mode; 0% = oxytocin EC15, 100% = EC100; activation, % at 3 µM; hit rate 0.061% among 320,000; AID 2445, 2010;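 active = activation above that plate's cutoff, the mean activation of tested compounds plus 3 SD, cut at about 6.6% in these data, passing the limit was not always enough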
#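 System: human OTR in CHO cells; Also added: sub-maximal oxytocin, roughly EC15; Timing: compound 6 min at room temperature before oxytocin, 100 s read; Technique: Fluo-8 intracellular calcium fluorescence, ex 470-495, em 515-575 nm; Controls: oxytocin EC15 low and EC100 high; Replication: singlicate.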
# V1aR counter – agonists of human V1a receptor, primary screen, counter-screen for OXTR agonist project, fluorescence, CHO-V1R cells. hit rate 0.25% among 320,000. AID 2797, 2010. Fluo-8 calcium fluorescence, agonist mode; 0% DMSO, 100% 3 nM vasopressin. Vasopressin V1a receptor (Homo sapiens), P37288. activation, % at 3 µM;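 active = activation above the mean activation of all tested compounds plus 3 SD, per screening run, cut at about 20% in these data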;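 note: signal is peak over basal fluorescence ratio across a 100 second FLIPR read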
# Target sequence (P37288 whole entry, looked up): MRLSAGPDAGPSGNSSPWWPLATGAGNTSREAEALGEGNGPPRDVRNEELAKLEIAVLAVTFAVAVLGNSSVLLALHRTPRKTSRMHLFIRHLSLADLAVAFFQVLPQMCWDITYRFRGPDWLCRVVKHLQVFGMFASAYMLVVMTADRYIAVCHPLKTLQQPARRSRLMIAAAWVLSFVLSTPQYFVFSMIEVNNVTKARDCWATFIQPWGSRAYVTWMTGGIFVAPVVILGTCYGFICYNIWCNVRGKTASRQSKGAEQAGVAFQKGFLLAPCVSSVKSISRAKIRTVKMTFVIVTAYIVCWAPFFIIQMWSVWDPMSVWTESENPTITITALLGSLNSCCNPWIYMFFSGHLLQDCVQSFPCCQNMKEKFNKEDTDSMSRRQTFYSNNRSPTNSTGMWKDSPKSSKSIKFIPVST
# TAAR1 antag – human TAAR1 antagonists, primary screen, Fluo-8 calcium fluorescence, CHO RD-HGA16 cells; inhibition, % at 3 µM; hit rate 1.5% among 360,000; Trace amine-associated receptor 1 (Homo sapiens), Q96RJ0; antagonist;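 active = inhibition above a per-plate cutoff, the mean inhibition of test compounds on that plate plus 3 SD, cut at about 49% in these data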
#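 Material: CHO RD-HGA16 cells bearing hTAAR1; compound dosing: one-point dosing, 3 µM nominal final; schedule: dye loading 75 min at 37 °C, then 30 min room temperature; measured by: calcium fluorescence with Fluo-8; control set: vehicle and agonist controls; replication: n of 1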
# OXTR agonist – human OXTR agonists, primary screen, fluorescence, CHO-OTR cells, Fluo-8 calcium; Fluo-8 calcium fluorescence; normalized: DMSO 0%, oxytocin 100%; activation, % at 3 µM; hit rate 0.32% among 320,000; AID 2435, 2010;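 active = activation above the mean of all tested compounds plus 3 SD, cutoff set per screening run, cut at about 20% in these data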;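 note: peak over basal fluorescence ratio from a 100 s FLIPR kinetic read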
# TAAR1 ag conf – human TAAR1 agonists, retest of hits, confirmation, Fluo-8 calcium fluorescence, CHO RD-HGA16 cells; scaled: DMSO 0%, maximal phenethylamine 100%; activation, % at 3 µM; AID 651783, 2012; shares compounds with TAAR1 agonist; hit rate 82% among 2,400;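 active = activation above a cutoff set at the run's mean compound activation plus 3 SD, cut at about 39% in these data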
# Ga16 nonsel ag – nonselective calcium mobilization agonists, CHO-Ga16 cells, counter-screen for hTAAR1 agonist project, cell-based, fluorescence, CHO-Ga16 parental line; shares compounds with TAAR1 agonist; Fluo-8 calcium fluorescence; normalized to maximal ATP response, DMSO zero; activation, % at 3 µM; hit rate 50% among 2,400;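 active = activation above the run cutoff, the mean activation over all tested wells plus 3 SD, cut at about 12% in these data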
# TAAR1 desens – TAAR1 desensitization by agonist hits, confirmation, counter-screen for TAAR1 agonist project, cell-based, fluorescence, tachyphylaxis. shares compounds with TAAR1 agonist. CHO RD-HGA16 hTAAR1, Fluo-8 calcium, beta-PEA response inhibition. inhibition, % at 3 µM. hit rate 46% among 2,400. AID 651951, 2012;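 active = inhibition above the run cutoff, the mean inhibition of all test compounds plus 3 SD, cut at about 49% in these data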;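 note: beta-PEA stimulus applied at its EC80; loss of beta-PEA calcium signal after compound pretreatment read as receptor desensitization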
# Ga16 antag count – inhibition of ATP-evoked calcium response in CHO-Ga16 cells, counter-screen for TAAR1 agonist project, cell-based, fluorescence; shares compounds with TAAR1 agonist; CHO-Ga16 ATP-induced calcium, Fluo-8 fluorescence; inhibition, % at 3 µM; hit rate 39% among 2,400; AID 651952, 2012;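 active = inhibition above the plate's mean compound inhibition plus 3 SD, computed per plate, cut at about 22% in these data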
# A number is an active result; . = inactive; / = no result shown.
SMILES,TAAR1 agonist,OXTR potentiator,V1aR counter,TAAR1 antag,OXTR agonist,TAAR1 ag conf,Ga16 nonsel ag,TAAR1 desens,Ga16 antag count
O=C(COc1cccc2cccnc12)N1CCc2ccccc2C1,52,.,.,.,.,.,.,.,.
COC(=O)C1=C(C)N(C)C(=NCC2CC2)NC1CCc1ccccc1 (configuration not stated),.,/,/,.,/,/,/,/,/
Cc1cccc(C(=O)NC(=S)N2CCc3ccccc3C2)c1,62,.,.,.,.,65,.,.,.
O=C(O)C1CC=C(Cl)CC1C(=O)NCC1OCCc2ccccc21 (configuration not stated),/,.,.,/,.,/,.,/,.
Fc1ccc(NC(=S)N2CCc3ccccc3C2)c(F)c1,42.6,.,.,.,.,72.3,13.3,.,.
CC1CCCCN1C(=S)NCCc1ccccc1 (configuration not stated),46.6,.,.,.,.,.,.,.,.
COc1cccc(OCC(O)CNC(C)c2ccccc2)c1 (configuration not stated),.,.,.,.,.,/,/,/,/
Cc1cccc(OCC(=O)N2CCc3ccccc3C2)c1,55,.,.,.,.,69,.,.,.
CC(C)(C)n1nnnc1C(c1ccccc1)N1CCN(c2ncc(C(F)(F)F)cc2Cl)CC1 (configuration not stated),.,/,/,.,/,/,/,/,/
Cn1c(=O)c(N)c2c3c(c(Br)ccc31)C(=O)c1ccccc1-2,84.3,.,28.1,.,24.9,.,21.0,.,35.3
COc1cccc(N2CCN(CC(=O)C34CC5CC(CC(C5)C3)C4)CC2)c1,.,.,.,.,.,/,/,/,/
O=c1[nH]ncc(N/N=C\c2cccs2)c1Cl,/,.,.,/,.,/,.,/,.
Cn1c(=O)cc(NCCc2ccccc2)[nH]c1=O,68.9,.,.,.,.,73.8,.,.,.
Cn1c(NCCc2ccccc2)cc(=O)n(C)c1=O,/,.,.,/,.,/,.,/,.
CCC(=O)OCC(=O)c1c(N)n(Cc2ccccc2)c(=O)n(C)c1=O,.,.,.,.,.,/,/,/,/
O=C(O)CCCN1C(=O)/C(=C/c2ccc(-c3nc4ccccc4s3)o2)SC1=S,72,.,.,82,.,55,39,84,67
CCOc1ccc(N/C(=N/c2nc(C)cc(C)n2)NC(=O)CC)cc1,.,.,.,.,.,/,/,/,/
Cn1c(C(=O)N2CCN(c3ccc(Cl)cc3)CC2)cc2c(=O)[nH]c3ccccc3c21,.,.,.,.,.,/,/,/,/
COc1ccc(-c2cc(C3CCN(CC(O)C(F)(F)F)CC3)[nH]n2)cc1 (configuration not stated),44,.,.,.,.,77,.,55,.
O=C1C(Cc2ccccc2)Nc2ncnc(N3CCc4ccccc4C3)c2N1Cc1ccc(Cl)cc1 (configuration not stated),/,.,.,/,.,/,/,/,/
O=C(N[C@H](Cc1ccccc1)C(=O)NCc1ccco1)[C@H]1O[C@@H](n2ccc(=O)[nH]c2=O)[C@H](O)[C@@H]1O,.,/,/,.,/,/,/,/,/
COc1ccc(CC(N)c2csc(Nc3cc(Oc4ccccc4)ncn3)n2)cc1 (configuration not stated),56,/,/,.,/,58,32,52,42
Cc1ccc(C)c(N/C(N)=N/c2nc(C)cc(C)n2)c1,116,.,26,98,21,105,67,99,76
COC(=O)Cc1nnn2c1[C@H](C)[C@H](c1ccccc1Br)OC[C@@H]2c1ccccc1,.,/,/,.,/,/,/,/,/
COc1ccccc1N(CC(=O)NCCSCc1ccccc1)S(C)(=O)=O,.,.,.,.,.,/,/,/,/
SMILES,TAAR1 agonist,OXTR potentiator,V1aR counter,TAAR1 antag,OXTR agonist,TAAR1 ag conf,Ga16 nonsel ag,TAAR1 desens,Ga16 antag count
NC1=NC[C@H](c2ccccc2)N1CCc1cccc(F)c1,.,.,.,.,.,/,/,/,/
CN(C)c1ccc(-c2csc(C(O)c3ccc(F)cc3)n2)cc1 (configuration not stated),77,/,/,91,/,90,59,98,73
Cc1cccc(COCC(CC(C)C)N2CCN(C(=O)c3ccc(C(F)(F)F)cc3)CCC2=O)c1 (configuration not stated),.,.,.,.,.,/,/,/,/
CC1CCCN(C(=O)Nc2ccc([N+](=O)[O-])cc2)C1 (configuration not stated),.,/,/,.,/,/,/,/,/
COc1cccc(N2CCN(C3C4CC5CC(C4)CC3C5)CC2)c1 (configuration not stated),41,.,.,.,.,56,19,.,.
CC1CCCC(C)N1C(=O)CNCc1ccc2c(c1)OCO2 (configuration not stated),71,.,.,.,.,.,.,.,.
O=c1nc(N2CCCC2)nc(Nc2ccccc2)[nH]1,/,.,.,/,.,/,.,/,.
CCN1CCN(C(c2ccc(C(F)(F)F)cc2)c2ccc3cccnc3c2O)CC1 (configuration not stated),.,.,.,.,.,/,/,/,/
CC(Oc1ccc(Cl)cc1)C(=O)Nc1ccc(S(=O)(=O)N2CCOCC2)cc1 (configuration not stated),110,.,28,.,30,114,72,75,42
O=[N+]([O-])c1ccc(NC(=S)N2CCc3ccccc3C2)cc1,60.5,.,.,.,.,80.8,.,63.3,21.7
COC(=O)c1nc[nH]c1[N+](=O)[O-],.,/,/,.,/,/,/,/,/
O=C(OCC(=O)N1CCCCC1)c1ccc2c(c1)C(=O)N(Cc1ccco1)C2=O,.,.,.,.,.,/,/,/,/
O=c1c2ccc(Cl)cc2nc(-c2cccc(C(F)(F)F)c2)n1O,52,.,.,.,.,.,32,.,.

# Assay outcomes from PubChem BioAssay.
